Our source for the GFP response vs DMSO, GFP response relative to DMSO and GFP response, % of DMSO values is PubChem BioAssay.

A short description of experiment [1]: hit retest on RPL19A-GFP reporter strain – cell-based, S. cerevisiae, flow cytometry, cherry picks, mother/daughter gates, confirmation (AID 2270;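 active means GFP response below 50% of the DMSO control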). The conditions noted are these: 3 h, at 10 µM, stronger effect = lower value, 100 = same GFP as DMSO wells. (In general: Flow cytometry measures light scatter and fluorescence of single cells or particles in a stream.)
A short description of experiment [2]: yeast TOR pathway reporter LAP4-GFP change – cell-based, cherry picks, flow cytometry, mother/daughter gates, confirmation (AID 2271;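 active means GFP response above 150% of the DMSO control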;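 further: ratio of sample to DMSO plate mean so 100% equals DMSO level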). The conditions noted are these: S. cerevisiae LAP4-GFP strain, 3 h, at 10 µM, stronger effect = higher value, 100 means same as DMSO control. In outline:
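material = Alexa 633-stained baker's yeast GFP-fusion strain | amount = 0.2 OD600 cells | schedule = 30 °C, 3 h compound incubation, rotating | signal = GFP by flow cytometry | measure = per-gate (all, mother, daughter) GFP response vs DMSO | controls = positive rapamycin (400 ng/mL), negative DMSO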

Experiment [3] is described as follows: TOR pathway reporter MEP2-GFP, retest of hits – S. cerevisiae, flow cytometry GFP, cherry picks, confirmation (AID 2272;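 active means GFP response above 150% of the DMSO control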;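 further: ratio of well signal to plate DMSO mean so 100% equals DMSO level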). The following applies: S. cerevisiae MEP2-GFP strain, 3 h, at 10 µM, stronger effect = higher value.
The nature of experiment [4]: yeast AGP1-GFP fluorescence change, single-dose – cell-based, flow cytometry, S. cerevisiae, cherry picks, confirmation (AID 2273).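 Further: median GFP channel fluorescence over the whole cell population gate.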 The conditions noted are these: S. cerevisiae AGP1-GFP strain, 3 h, at 10 µM.
The nature of experiment [5]: TOR pathway CIT2 reporter hit retest – S. cerevisiae, GFP fusion, cherry picks, mother/daughter gates, confirmation (AID 2274). The following applies: S. cerevisiae CIT2-GFP strain, flow cytometry, 3 h, at 10 µM, stronger effect = higher value.
Setting [6] is: measured here: daughter cell gate.
Where [7] appears, read: measured here: mother cell gate.
Setting [8] is: measured here: daughter cell gate response.
Where [9] appears, read: measured here: mother cell gate response.

Calls of active or inactive are those of the source.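 How the source made its calls, unless noted: active means GFP response above 150% of the DMSO level; inconclusive means fewer than 70 events counted for a yeast strain; inactive means the rest.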

For `O=C(Nc1ccc(NC(=O)c2cc3ccccc3o2)cc1)c1ccco1`, the GFP response vs DMSO is 100% (inactive) in experiment [1], 97.6% in experiment [1] (setting [6]), 101% in experiment [1] (setting [7]) and 101% (inactive) in experiment [3]. Also, the GFP response relative to DMSO in experiment [2] was 97% (inactive); in experiment [2] (setting [8]) it was 95.9%; in experiment [2] (setting [9]), 97.3%. In addition, the GFP response, % of DMSO in experiment [4] was 106% (inactive); in experiment [5], 98.8% (inactive); in experiment [5] (setting [6]), 99.2%; in experiment [5] (setting [7]) it was 98.1%.

In the case of `CCCN(CCC)S(=O)(=O)c1ccc(C(=O)Nc2nnc(-c3cc(OC)cc(OC)c3)o2)cc1`, the GFP response vs DMSO in experiment [1] was 98.2% (inactive); in experiment [1] (setting [6]), 99.4%; in experiment [1] (setting [7]) it was 99%; in experiment [3] it was 102% (inactive). Moreover, the GFP response relative to DMSO in experiment [2] is 91.5% (inactive); in experiment [2] (setting [8]) it was 91.2%; in experiment [2] (setting [9]) it was 91.9%. The GFP response, % of DMSO is 93.9% (inactive) in experiment [4], 101% (inactive) in experiment [5], 101% in experiment [5] (setting [6]) and 101% in experiment [5] (setting [7]).

Consider `CCc1nn2c(N3CCOCC3)cc(C)nc2c1-c1ccc(F)cc1`, for which the GFP response vs DMSO in experiment [1] was 99.8% (inactive); in experiment [1] (setting [6]), 99.8%; in experiment [1] (setting [7]), 98.4%; in experiment [3], 106% (inactive). Also, the GFP response relative to DMSO in experiment [2] is 104% (inactive); in experiment [2] (setting [8]) it was 104%; in experiment [2] (setting [9]), 104%. Moreover, the GFP response, % of DMSO is 98.6% (inactive) in experiment [4], 95.8% (inactive) in experiment [5], 101% in experiment [5] (setting [6]) and 94.9% in experiment [5] (setting [7]).

Turning to `COc1ccccc1-c1noc(CCC(=O)Nc2cccc(C)c2)n1`, the GFP response vs DMSO in experiment [1] is 99.9% (inactive); in experiment [1] (setting [6]), 100%; in experiment [1] (setting [7]), 100%; in experiment [3] it was 97.5% (inactive). Also, the figures for the GFP response relative to DMSO in experiment [2], in experiment [2] (setting [8]) and in experiment [2] (setting [9]) were 96.5% (inactive), 96.5% and 96.5%, respectively. In addition, the GFP response, % of DMSO in experiment [4] was 90.8% (inactive); in experiment [5], 95% (inactive); in experiment [5] (setting [6]), 98.3%; in experiment [5] (setting [7]) it was 95.6%.

For `Cc1c(O)ccc(/C=N/Nc2nc(-c3cccnc3)nc3ccccc23)c1O`, the GFP response vs DMSO in experiment [1] is 97.4% (inactive); in experiment [1] (setting [6]) it was 95.9%; in experiment [1] (setting [7]), 98.5%; in experiment [3], 102% (inactive). For the same compound, the GFP response relative to DMSO in experiment [2] is 97.4% (inactive); in experiment [2] (setting [8]), 92.5%; in experiment [2] (setting [9]), 103%. In addition, the GFP response, % of DMSO in experiment [4] is 93.9% (inactive); in experiment [5] it was 99.1% (inactive); in experiment [5] (setting [6]) it was 96.5%; in experiment [5] (setting [7]), 98.7%.

As to `Cc1ccc(-c2csc(NC(=O)c3cccs3)n2)cc1`, the GFP response vs DMSO in experiment [1] is 98.8% (inactive); in experiment [1] (setting [6]) it was 93.9%; in experiment [1] (setting [7]), 99.6%; in experiment [3] it was 112% (inactive). The GFP response relative to DMSO in experiment [2] was 105% (inactive); in experiment [2] (setting [8]), 99.1%; in experiment [2] (setting [9]), 107%. In addition, the GFP response, % of DMSO is 98% (inactive) in experiment [4], 94.4% (inactive) in experiment [5], 90.2% in experiment [5] (setting [6]) and 94.4% in experiment [5] (setting [7]).

Regarding `O=[N+]([O-])c1c(Nc2ccccn2)cc(Cl)c2nonc12`, the GFP response vs DMSO is 139% (inactive) in experiment [1], 86.3% in experiment [1] (setting [6]), 129% in experiment [1] (setting [7]) and 966% (active) in experiment [3]. Also, the figures for the GFP response relative to DMSO in experiment [2], in experiment [2] (setting [8]) and in experiment [2] (setting [9]) were 478% (active), 123% and 522%, respectively. Also, the GFP response, % of DMSO was 143% (inactive) in experiment [4], 979% (active) in experiment [5], 103% in experiment [5] (setting [6]) and 906% in experiment [5] (setting [7]).

For the compound `CCCCC(=O)NNC(=S)NC(=O)c1ccc(C)cc1`, the GFP response vs DMSO in experiment [1] is 116% (inactive); in experiment [1] (setting [6]) it was 111%; in experiment [1] (setting [7]), 111%; in experiment [3], 134% (inactive). The GFP response relative to DMSO in experiment [2] was 249% (active); in experiment [2] (setting [8]), 204%; in experiment [2] (setting [9]) it was 233%. For the same compound, the GFP response, % of DMSO in experiment [4] is 100% (inactive); in experiment [5], 119% (inactive); in experiment [5] (setting [6]), 114%; in experiment [5] (setting [7]), 110%.

As for `CCOC(=O)CSC1=NC(=O)/C(=C/c2ccc(OC)cc2)S1`, the GFP response vs DMSO in experiment [1] is 100% (inactive); in experiment [1] (setting [6]), 92.5%; in experiment [1] (setting [7]), 98.2%; in experiment [3], 103% (inactive). For the same compound, the results for the GFP response relative to DMSO in experiment [2], in experiment [2] (setting [8]) and in experiment [2] (setting [9]) were 154% (active), 139% and 159%, respectively. Besides, the GFP response, % of DMSO in experiment [4] was 102% (inactive); in experiment [5], 79.7% (inactive); in experiment [5] (setting [6]), 79.4%; in experiment [5] (setting [7]), 71.8%.

In the case of `COc1ccc(/C(C)=N/NC(=O)c2ccc(N(C)C)cc2)cc1`, the GFP response vs DMSO in experiment [1] is 103% (inactive); in experiment [1] (setting [6]), 102%; in experiment [1] (setting [7]), 103%; in experiment [3], 104% (inactive). The GFP response relative to DMSO in experiment [2] was 95% (inactive); in experiment [2] (setting [8]) it was 94.1%; in experiment [2] (setting [9]) it was 97.2%. Further, the GFP response, % of DMSO is 101% (inactive) in experiment [4], 104% (inactive) in experiment [5], 103% in experiment [5] (setting [6]) and 104% in experiment [5] (setting [7]).

As to `Cc1cc(NC(=O)c2ccc3c(c2)OCCO3)ccc1NC(=O)c1cc2ccccc2o1`, the GFP response vs DMSO is 97.6% (inactive) in experiment [1], 99.5% in experiment [1] (setting [6]), 96.5% in experiment [1] (setting [7]) and 103% (inactive) in experiment [3]. Besides, the results for the GFP response relative to DMSO in experiment [2], in experiment [2] (setting [8]) and in experiment [2] (setting [9]) were 89.4% (inactive), 89.8% and 91.3%, respectively. The GFP response, % of DMSO in experiment [4] is 93.2% (inactive); in experiment [5], 95.8% (inactive); in experiment [5] (setting [6]) it was 97.6%; in experiment [5] (setting [7]), 97.1%.

On to `COc1cccc(C(=O)/C=C/c2ccc(SC)cc2)c1`, for which the GFP response vs DMSO in experiment [1] was 98.6% (inactive); in experiment [1] (setting [6]), 98.1%; in experiment [1] (setting [7]) it was 98.5%; in experiment [3], 100% (inactive). Also, the GFP response relative to DMSO is 103% (inactive) in experiment [2], 104% in experiment [2] (setting [8]) and 103% in experiment [2] (setting [9]). Further, the GFP response, % of DMSO in experiment [4] is 101% (inactive); in experiment [5] it was 99.7% (inactive); in experiment [5] (setting [6]), 99.1%; in experiment [5] (setting [7]), 99.7%.

Consider `COc1ccc(C(=O)Oc2ccc(/C=N/NC(=O)c3ccccc3OC)cc2[N+](=O)[O-])cc1`, for which the GFP response vs DMSO in experiment [1] is 102% (inactive); in experiment [1] (setting [6]), 103%; in experiment [1] (setting [7]) it was 101%; in experiment [3], 104% (inactive). In addition, the GFP response relative to DMSO in experiment [2] is 87.2% (inactive); in experiment [2] (setting [8]), 87.8%; in experiment [2] (setting [9]) it was 86.7%. Moreover, the GFP response, % of DMSO was 101% (inactive) in experiment [4], 104% (inactive) in experiment [5], 104% in experiment [5] (setting [6]) and 100% in experiment [5] (setting [7]).
